B1: tRNA (parent)
chain: GUUCCGUUGGCGUAAUGGUAACGCGUCUCCCUCCUAAGGAGAAGACUGCGGGUUCGAGUCCCGUACGGAACG

Variants of: B1
Experiment: yeast fitness, log relative to wild type (ln ratio); higher = fitter; tRNA-Arg(CCU), competitive growth, 37 C, 1 M NaCl
Procedure, shortened: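 BY4742 cells without the chromosomal tRNA-Arg(CCU) gene carried a combinatorial variant library on a HIS3 centromeric plasmid, from two independent transformations. After 4 generations in SC-HIS at 30 °C, pools spent ~6.5 generations (~26.5 h) in SC-HIS 1M NaCl at 37 °C, giving three outputs per input, and 125 bp paired-end Illumina reads counted the variants. Fitness is the natural log of each genotype's generations over the wild type's, with generations taken as OD-scaled log2 output/input frequency weighted by inverse variance across replicates.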

Variant	yeast fitness (ln)
G1A U2C C27U C46U C66A A70G C71U	-0.262
G1A U2C G6A C46U C66U C71U	-0.0596
G1A U2C G6A C66U C71U	-0.083
G1A U2C C27U C46U C66U	-0.144
G1A U2C C27U A70U	-0.0826
G1A U2C C27U A70G	-0.0624
G1A U2C G6A C27U C46U C66U A70U C71U	-0.364
G1A U2C G6A C46U C71U	-0.108
G1A U2C C46U A69G A70G C71U	0.00686
G1A U2C C27U A43C A69G A70U C71U	-0.345
G1A U2C A69G A70G C71U	-0.0058
G1A U2C G6U A43C A70G C71U	-0.198
G1A U2C C27U C66U A69G A70U C71U	-0.54
G1A U2C G6U A69G A70U	-0.152
G1A U2C C27U A43C C46U A69G A70U	-0.0492
G1A U2C C27U A43C C46U A69G A70G	-0.178
G1A U2C G6U C27U A43C C46U C66A A70U C71U	-0.124
G1A U2C G6A C27U C66U A70G C71U	-0.0371
G1A U2C C27U C46U A69G A70G	-0.122
G1A U2C C27U C46U A69G A70U	-0.0465
G1A U2C G6A C46U C66A A70U C71U	-0.102

Variant	yeast fitness (ln)
G1A U2C C27U A69G C71U	-0.131
G1A U2C C27U A43C C46U A69G A70U C71U	-0.215
G1A U2C G6A A43C C46U A70U C71U	-0.0375
G1A U2C G6U A43C C66U A70G C71U	-0.335
G1A U2C G6A A43C C46U A69G A70U	-0.0463
G1A U2C G6A A43C C46U A69G A70G	-0.191
G1A U2C C27U C66U C71U	-0.33
G1A U2C C27U C46U C71U	-0.147
G1A U2C C46U A70U C71U	-0.0299
G1A U2C G6A C66A A70G C71U	-0.127
G1A U2C G6A A43C C46U C66U A69G A70U	-0.0607
G1A U2C G6A A43C C46U C66U A69G A70G	-0.232
G1A U2C C27U C46U C66U A70U	-0.0209
G1A U2C C27U C46U C66U A70G	-0.242
G1A U2C G6U A43C C46U A69G A70U C71U	-0.343
G1A U2C G6A C46U C66A A70G C71U	-0.105
G1A U2C G6A C46U	0.00156
G1A U2C A70U C71U	-0.0394
G1A U2C G6A A43C C46U C66U C71U	-0.246
G1A U2C G6A C27U C66U A69G A70G C71U	-0.0671
G1A U2C G6A C27U C66U A70U C71U	-0.261

Variant	yeast fitness (ln)
G1A U2C C46U C66U A70G C71U	-0.01
G1A U2C C46U A70G C71U	0.000912
G1A U2C C27U C71U	-0.238
G1A U2C G6A A69G A70G C71U	-0.187
G1A U2C C66A A70G C71U	-0.208
G1A U2C C27U C46U A70U	-0.127
G1A U2C C27U C46U A70G	-0.0417
G1A U2C C66A A70U C71U	-0.0883
G1A U2C C27U A43C	-0.0395
G1A U2C G6U C27U A43C A70U C71U	-0.294
G1A U2C C27U C66U A70U C71U	-0.256
G1A U2C G6U C27U A43C C46U	-0.0772
G1A U2C G6U A43C C46U C66A A70G	-0.000562
G1A U2C G6U A43C C46U C66A A70U	-0.177
G1A U2C G6A C27U A43C C46U A70G C71U	-0.149
G1A U2C G6U C27U A43C	-0.181
G1A U2C G6U A43C C46U C66A C71U	-0.3
G1A U2C A43C C46U C66U A70U C71U	-0.202
G1A U2C G6A C27U A43C C46U A70U C71U	-0.153
G1A U2C G6U C27U A43C A69G A70G C71U	-0.238
G1A U2C G6A C27U C46U C66U A69G A70G	-0.364

Variant	yeast fitness (ln)
G1A U2C G6A C27U C46U C66U A69G A70U	-0.0756
G1A U2C G6A C66U A70U C71U	-0.159
G1A U2C G6A C27U A43C A70U	-0.0697
G1A U2C A70G C71U	-0.0141
G1A U2C G6U A43C C46U C66U A70U C71U	-0.235
G1A U2C C27U C66U	-0.191
G1A U2C G6A C27U A43C C66U A69G A70G C71U	-0.255
G1A U2C C66U A70G	-0.297
G1A U2C C66U A70U	-0.0937
G1A U2C G6A C27U C46U C66U A69G A70G C71U	-0.0405
G1A U2C G6A C46U C66U A70G C71U	0.0112
G1A U2C G6A C66U A69G C71U	-0.31
G1A U2C G6A C27U C46U C66U A69G A70U C71U	-0.327
G1A U2C G6U A70G	-0.113
G1A U2C G6U A70U	-0.00843
G1A U2C G6A A43C A70G C71U	-0.13
G1A U2C C27U C46U C66A A69G A70G C71U	-0.294
G1A U2C C27U A43C C66U A70U C71U	-0.244
G1A U2C C27U A43C C66U A69G A70U C71U	-0.397
G1A U2C C27U C46U A70G C71U	-0.0196
G1A U2C G6A C27U A43C C46U A69G A70G C71U	-0.0929

— the RNAGym collection of RNA variant scans (doi:10.1038/s41586-018-0170-7)
